According to ChEMBL document CHEMBL1150393, “Evaluation of radiolabeled (hetero)aromatic analogues of N-(2-diethylaminoethyl)-4-iodobenzamide for imaging and targeted radionuclide therapy of melanoma” (J Med Chem, 2008):

Tests used:
[1] = Partition coefficient, log P in phosphate buffer solution at pH 7.4; format: physicochemical
Summary of the method: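 Shake-flask partition: 50 µM [¹²⁵I]-labelled compound in phosphate buffer pH 7.4 was mixed with 2 mL n-octanol. Each phase was γ-counted, P was taken as the octanol/buffer activity ratio, and log P was reported.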

[2] = Biodistribution in uvea of C57BL/6 mouse bearing mouse B16-F0 cells at 0.74 to 0.92 MBq, iv after 24 hrs; format: ADME, organism-based, Uveal tract; settings: in vivo
Summary of the method: (§1)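 [¹²⁵I]-labelled compound given iv by tail vein (0.1 µmol per mouse) to male C57BL6 mice bearing s.c. B16-F0 flank tumours (5 × 10⁵ cells in PBS). Two mice per time point were killed by CO₂, frozen in liquid nitrogen and cut into 40 µm cryosections, eight slices per mouse. Slice radioactivity was read on a multiwire proportional counter, converted to kBq/g and reported as %ID/g.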

[3] = Biodistribution in tumor of C57BL/6 mouse bearing mouse B16-F0 cells at 0.74 to 0.92 MBq, iv after 24 hrs; format: ADME, organism-based, Neoplasm; settings: in vivo; summary of the method: as §1
[4] = Biodistribution in tumor of C57BL/6 mouse bearing mouse B16-F0 cells at 0.74 to 0.92 MBq, iv after 3 hrs; format: ADME, organism-based, Neoplasm; settings: in vivo; summary of the method: as §1
Liver [5] = assay: Biodistribution in liver of C57BL/6 mouse bearing mouse B16-F0 cells at 0.74 to 0.92 MBq, iv after 6 hrs; format: ADME, organism-based; settings: in vivo
Summary of the method: (§2)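 Male C57BL6 mice with s.c. left-flank B16-F0 melanoma (5 × 10⁵ cells in PBS). Two mice per time point frozen in liquid nitrogen after CO₂ sacrifice. Eight 40 µm whole-body cryosections per mouse read by multiwire proportional counter. cpm/mm² converted to kBq/g and expressed as %ID/g.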

[6] = Biodistribution in Stomach content of C57BL/6 mouse bearing mouse B16-F0 cells at 0.74 to 0.92 MBq, iv after 1 hr; format: ADME, organism-based; settings: in vivo; summary of the method: as §2
Spleen [7] = assay: Biodistribution in spleen of C57BL/6 mouse bearing mouse B16-F0 cells at 0.74 to 0.92 MBq, iv after 3 hrs; format: ADME, organism-based; settings: in vivo; summary of the method: as §1
[8] = Biodistribution in tumor of C57BL/6 mouse bearing mouse B16-F0 cells at 0.74 to 0.92 MBq, iv after 6 hrs; format: ADME, organism-based, Neoplasm; settings: in vivo; summary of the method: as §1
Pancreas = assay: Biodistribution in pancreas of C57BL/6 mouse bearing mouse B16-F0 cells at 0.74 to 0.92 MBq, iv after 1 hr; format: ADME, organism-based; settings: in vivo; summary of the method: as §2
Liver [9] = assay: Biodistribution in liver of C57BL/6 mouse bearing mouse B16-F0 cells at 0.74 to 0.92 MBq, iv after 1 hr; format: ADME, organism-based; settings: in vivo; summary of the method: as §2
Muscle tissue [10] = assay: Biodistribution in muscle of C57BL/6 mouse bearing mouse B16-F0 cells at 0.74 to 0.92 MBq, iv after 1 hr; format: ADME, organism-based; settings: in vivo; summary of the method: as §2
Blood = assay: Biodistribution in blood of C57BL/6 mouse bearing mouse B16-F0 cells at 0.74 to 0.92 MBq, iv after 6 hrs; format: ADME, organism-based; settings: in vivo; summary of the method: as §2
[11] = Ratio of drug level in tumor to liver of C57BL/6 mouse bearing mouse B16-F0 cells at 0.74 to 0.92 MBq, iv after 3 hrs; format: ADME, organism-based; settings: in vivo
Summary of the method: (§3)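 Tumour and organ radioactive concentrations came from whole-body cryosection counting (40 µm slices, eight per mouse, two mice per time) after tail-vein injection of the [¹²⁵I]-labelled compound (0.1 µmol) into male C57BL6 mice bearing s.c. B16-F0 melanoma. Each value is the ratio of the tumour concentration to the organ concentration.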

Muscle tissue [12] = assay: Biodistribution in muscle of C57BL/6 mouse bearing mouse B16-F0 cells at 0.74 to 0.92 MBq, iv after 3 hrs; format: ADME, organism-based; settings: in vivo; summary of the method: as §2
[13] = Ratio of drug level in tumor to lung of C57BL/6 mouse bearing mouse B16-F0 cells at 0.74 to 0.92 MBq, iv after 3 hrs; format: ADME, organism-based; settings: in vivo; summary of the method: as §3
[14] = Drug excretion in mouse B16-F0 cells bearing C57BL/6 mouse urine at 0.74 to 0.92 MBq, iv after 72 hrs; format: ADME, organism-based; settings: in vivo
Summary of the method: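 Urine was collected from two B16-F0 tumour-bearing C57BL6 mice for up to 72 h after iv tail-vein injection of the [¹²⁵I]-labelled compound (0.1 µmol). Samples were counted to give cumulative urinary excretion as %ID.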

[15] = Ratio of drug level in tumor to liver of C57BL/6 mouse bearing mouse B16-F0 cells at 0.74 to 0.92 MBq, iv after 1 hr; format: ADME, organism-based; settings: in vivo; summary of the method: as §3
Brain [16] = assay: Biodistribution in brain of C57BL/6 mouse bearing mouse B16-F0 cells at 0.74 to 0.92 MBq, iv after 1 hr; format: ADME, organism-based; settings: in vivo; summary of the method: as §2
Kidney [17] = assay: Biodistribution in kidney of C57BL/6 mouse bearing mouse B16-F0 cells at 0.74 to 0.92 MBq, iv after 6 hrs; format: ADME, organism-based; settings: in vivo; summary of the method: as §2
[18] = Biodistribution in Stomach content of C57BL/6 mouse bearing mouse B16-F0 cells at 0.74 to 0.92 MBq, iv after 6 hrs; format: ADME, organism-based; settings: in vivo; summary of the method: as §2
Thyroid gland = assay: Biodistribution in thyroid of C57BL/6 mouse bearing mouse B16-F0 cells at 0.74 to 0.92 MBq, iv after 24 hrs; format: ADME, organism-based; settings: in vivo; summary of the method: as §1
[19] = Biodistribution in tumor of C57BL/6 mouse bearing mouse B16-F0 cells at 0.74 to 0.92 MBq, iv after 72 hrs; format: ADME, organism-based, Neoplasm; settings: in vivo; summary of the method: as §1
Liver [20] = assay: Biodistribution in liver of C57BL/6 mouse bearing mouse B16-F0 cells at 0.74 to 0.92 MBq, iv after 3 hrs; format: ADME, organism-based; settings: in vivo; summary of the method: as §2
[21] = Ratio of drug level in tumor to brain of C57BL/6 mouse bearing mouse B16-F0 cells at 0.74 to 0.92 MBq, iv after 1 hr; format: ADME, organism-based; settings: in vivo; summary of the method: as §3
[22] = Biodistribution in uvea of C57BL/6 mouse bearing mouse B16-F0 cells at 0.74 to 0.92 MBq, iv after 6 hrs; format: ADME, organism-based, Uveal tract; settings: in vivo; summary of the method: as §1
Kidney [23] = assay: Biodistribution in kidney of C57BL/6 mouse bearing mouse B16-F0 cells at 0.74 to 0.92 MBq, iv after 3 hrs; format: ADME, organism-based; settings: in vivo; summary of the method: as §2
[24] = Biodistribution in intestinal content of C57BL/6 mouse bearing mouse B16-F0 cells at 0.74 to 0.92 MBq, iv after 1 hr; format: ADME, organism-based; settings: in vivo; summary of the method: as §2
Lung = assay: Biodistribution in lung of C57BL/6 mouse bearing mouse B16-F0 cells at 0.74 to 0.92 MBq, iv after 1 hr; format: ADME, organism-based; settings: in vivo; summary of the method: as §2
[25] = Ratio of drug level in tumor to lung of C57BL/6 mouse bearing mouse B16-F0 cells at 0.74 to 0.92 MBq, iv after 1 hr; format: ADME, organism-based; settings: in vivo; summary of the method: as §3
[26] = Biodistribution in Stomach content of C57BL/6 mouse bearing mouse B16-F0 cells at 0.74 to 0.92 MBq, iv after 3 hrs; format: ADME, organism-based; settings: in vivo; summary of the method: as §2
Spleen [27] = assay: Biodistribution in spleen of C57BL/6 mouse bearing mouse B16-F0 cells at 0.74 to 0.92 MBq, iv after 1 hr; format: ADME, organism-based; settings: in vivo; summary of the method: as §1
Liver [28] = assay: Biodistribution in liver of C57BL/6 mouse bearing mouse B16-F0 cells at 0.74 to 0.92 MBq, iv after 24 hrs; format: ADME, organism-based; settings: in vivo; summary of the method: as §2
[29] = Ratio of drug level in tumor to liver of C57BL/6 mouse bearing mouse B16-F0 cells at 0.74 to 0.92 MBq, iv after 24 hrs; format: ADME, organism-based; settings: in vivo; summary of the method: as §3
Brain [30] = assay: Biodistribution in brain of C57BL/6 mouse bearing mouse B16-F0 cells at 0.74 to 0.92 MBq, iv after 3 hrs; format: ADME, organism-based; settings: in vivo; summary of the method: as §2

Row | logD [1] | Drug uptake [2] | Drug uptake [3] | Drug uptake [4] | Drug uptake (Liver [5]) | Drug uptake [6] | Drug uptake [8] | Drug uptake (Liver [9]) | Drug uptake (Muscle tissue [10]) | Drug uptake (Blood) | Ratio [11] | Drug uptake (Muscle tissue [12]) | Ratio [13] | Activity [14] | Ratio [15] | Drug uptake (Brain [16]) | Drug uptake (Kidney [17]) | Drug uptake [18] | Drug uptake (Thyroid gland) | Drug uptake [19] | Compound | other results
1 | 0.51 | 10 % ID/g | 8.4 % ID/g | 13.9 % ID/g | 1.49 % ID/g | 17.58 % ID/g | 11.4 % ID/g | 3.92 % ID/g | 0.86 % ID/g | 1.36 % ID/g | 6.1 | 0.43 % ID/g | 7.41 | 68.9% | 5.92 | 0.35 % ID/g | 1.2 % ID/g | 9.17 % ID/g | 115.66 % ID/g | 3.3 % ID/g | CCN(CC)CCNC(=O)c1ccc2cncc([125I])c2n1.Cl.Cl | Drug uptake (Spleen [7]): 0.93 % ID/g; Drug uptake (Pancreas): 1.78 % ID/g; Drug uptake (Liver [20]): 2.27 % ID/g; Ratio [21]: 27.14; Drug uptake [22]: 13.15 % ID/g; Drug uptake (Kidney [23]): 1.51 % ID/g; Drug uptake [24]: 32.83 % ID/g; Drug uptake (Lung): 2.36 % ID/g; Ratio [25]: 9.86; Drug uptake [26]: 9.76 % ID/g; Drug uptake (Spleen [27]): 5.38 % ID/g
2 | 1.57 | 9.95 % ID/g | 5 % ID/g | 7.5 % ID/g | 1.77 % ID/g | 17.09 % ID/g | 7.8 % ID/g | 6.44 % ID/g | 0.96 % ID/g | 1.28 % ID/g | 2.74 | 0.29 % ID/g | 5.9 | 21.4% | 1.36 | 1.46 % ID/g | 1.82 % ID/g | 10.06 % ID/g | 30.38 % ID/g | 2 % ID/g | CCN(CC)CCNC(=O)c1cc2cc([125I])ccc2o1.Cl | Drug uptake (Liver [28]): 0.45 % ID/g; Ratio [29]: 11.2; Drug uptake (Liver [20]): 2.74 % ID/g; Ratio [21]: 6; Drug uptake [22]: 13.91 % ID/g; Drug uptake (Kidney [23]): 3.09 % ID/g; Drug uptake (Brain [30]): 0.24 % ID/g; Drug uptake [24]: 182.62 % ID/g; Drug uptake (Lung): 5.17 % ID/g; Ratio [25]: 1.72; Drug uptake [26]: 16.07 % ID/g; Drug uptake (Spleen [27]): 10.68 % ID/g
3 | 1.65 | 14.55 % ID/g | 7.1 % ID/g | 7.1 % ID/g | 1.54 % ID/g | 23.01 % ID/g | 7.9 % ID/g | 3.86 % ID/g | 0.74 % ID/g | 2.17 % ID/g | 3.52 | 0.43 % ID/g | 2.58 | 49.9% | 1.88 | 0.3 % ID/g | 2.11 % ID/g | 28.44 % ID/g | 88.65 % ID/g | 3.1 % ID/g | CCN(CC)CCNC(=O)c1cc2c([125I])cccc2cn1.Cl.Cl | Drug uptake (Liver [28]): 0.43 % ID/g; Drug uptake (Pancreas): 2.39 % ID/g; Ratio [29]: 16.4; Drug uptake (Liver [20]): 2.02 % ID/g; Ratio [21]: 24.23; Drug uptake [22]: 18.02 % ID/g; Drug uptake (Kidney [23]): 2.66 % ID/g; Drug uptake (Brain [30]): 0.09 % ID/g; Drug uptake [24]: 42.97 % ID/g; Drug uptake (Lung): 3.68 % ID/g; Ratio [25]: 1.96; Drug uptake [26]: 19.05 % ID/g; Drug uptake (Spleen [27]): 2.83 % ID/g
